Series [1] relates to Splenocyte. The series is described as follows: Induction of IFN in C3H/HeJ mouse splenocytes at 10 nM. It is filed as functional. The procedure, abridged: (§1)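 Mouse splenocytes are suspended at 2 × 10⁶ cells/mL in MEM with 5% fetal calf serum, penicillin and streptomycin. They are mixed 1:1 with compound (DMSO stock diluted 500-fold in medium) and cultured 18 h at 37 °C in 5% CO₂. Supernatants are filter-sterilized and stored at -80 °C. IFN (IU/mL) is measured by L929/vesicular stomatitis virus bioassay.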

Series [2] deals with Mus musculus. The series is described as follows: Induction of IFN in BALB/c mice at 0.3 mg/kg, po. It is filed as functional.
The test system of series [3] is Splenocyte. The series is described as follows: Induction of IFN in C3H/HeJ mouse splenocytes at 1 nM. The class given is functional. The procedure, abridged:
as §1

In series [4] the test system is Splenocyte. In words: Induction of IFN in C3H/HeJ mouse splenocytes at 3 nM. The class given is functional. The procedure, abridged: as §1
The subject of series [5] is Cynomolgus monkey. The series is described as follows: Induction of IFN in cynomolgus monkey at 0.1 mg/kg, po. The class given is functional, Macaca fascicularis.
Series [6] deals with Cynomolgus monkey. The series is described as follows: Induction of IFN in cynomolgus monkey at 1 mg/kg, po. The class given is functional, Macaca fascicularis.
In series [7] the test system is Mustela putorius furo. The series is described as follows: Emetic activities in ferret at 0.3 mg/kg, po. It is filed as organism-based. Set-up: dose 0.3 mg/kg, route oral. The note with it: in vivo. The method, boiled down:
(§2)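 Oral dosing of male ferrets (4 months old) with compound in 0.5% sodium carboxymethyl cellulose vehicle; doses 0.3-30 mg/kg, 5 animals per group. Animals housed singly, video-recorded continuously for 6 h. Tapes scored afterwards for presence or absence of vomiting; reported as number vomiting per group.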

Series [8] relates to Splenocyte. The series is described as follows: Induction of IFN in C3H/HeJ mouse splenocytes at 100 nM. It is filed as functional. The method, boiled down: as §1
Series [9] deals with Cynomolgus monkey. In words: Induction of IFN in cynomolgus monkey at 0.3 mg/kg, po. The class given is functional, Macaca fascicularis.
The subject of series [10] is Mustela putorius furo. In words: Emetic activities in ferret at 3 mg/kg, po. It is filed as organism-based. Also noted: dose 3 mg/kg, route oral. The following applies: in vivo. The method, boiled down:
as §2

Series [11] has as its system Mus musculus. In words: Induction of IFN in BALB/c mice at 0.1 mg/kg, po. The class given is functional.
Series [12] has as its system Splenocyte. The series is described as follows: Induction of IFN in C3H/HeJ mouse splenocytes at 30 nM. It is filed as functional. The method, boiled down: as §1
Series [13] is described as follows: Cmax in ferret at 3 mg/kg, po. The class given is ADME, organism-based, Mustela putorius furo. The note with it: in vivo. Set-up: dose 3 mg/kg, route oral. The method, boiled down:
(§3)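 Male ferrets, 4 months old, dosed orally with compound suspended in 0.5% sodium carboxymethyl cellulose. Blood (0.5 mL) drawn from jugular vein; serum separated at 1630g, 10 min, 4 °C, stored at -20 °C. Compound concentration measured by HPLC; maximum concentration reported in ng/mL.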

The nature of series [14]: Cmax in ferret at 30 mg/kg, po. It is filed as ADME, organism-based, Mustela putorius furo. Also noted: dose 30 mg/kg, route oral. The note with it: in vivo. The method, boiled down:
as §3

The subject of series [15] is Mustela putorius furo. In words: Emetic activities in ferret at 30 mg/kg, po. It is filed as organism-based. Set-up: dose 30 mg/kg, route oral. The following applies: in vivo. The method, boiled down:
as §2

The Cmax is the peak of the concentration-time curve. As for `CCOCc1nc2c(N)nc3ccccc3c2n1CC(C)(C)O` [RESIQUIMOD], the Activity in [1] is reported as 11 IU/ml; in series [2], 1714 IU/ml; in [3] it was <0.5 IU/ml; in series [4] it was 2.8 IU/ml; in [5] it was 7 IU/ml; in series [6], 44037 IU/ml. The Activity result in [7] is on record as “Active”; in [8], 4 IU/ml; in series [9], 13 IU/ml; in series [10], “Active”; in series [11], 1176 IU/ml; in series [12], 7 IU/ml. This compound came in with a Cmax in series [13] of 1180 ng/mL.
Consider `CCCCNc1nc(N)c2nc(O)n(Cc3ccc(C)nc3)c2n1`, for which the Activity in [1] is recorded as 7.8 IU/ml; in [2], 1891 IU/ml; in series [3], <0.5 IU/ml; in [4], 4.4 IU/ml; in series [5], 121 IU/ml; in series [6], 34810 IU/ml. The Activity entry in [7] is recorded as “Not Active”; in series [8] it was 1.4 IU/ml; in series [9], 591 IU/ml; in series [10] it was “Not Active”; in series [11] it was 393 IU/ml; in series [12], 3.7 IU/ml. The Activity result in series [15] is recorded as “Not Active”. The maximum concentration (Cmax) in series [14] stood at 1020 ng/mL; in series [13], 20.8 ng/mL.
As for `CCCCNc1nc(N)c2nc(O)n(Cc3cccnc3)c2n1`, the Activity was 32.5 IU/ml in series [1]; 327 IU/ml in series [2]; <0.5 IU/ml in series [3]; 1.6 IU/ml in series [4]; 8.1 IU/ml in series [8]; 76 IU/ml in series [11]. This compound displayed an Activity in series [12] of 16.6 IU/ml.
As to `CCCCNc1nc(N)c2nc(O)n(Cc3ccc(Cl)nc3)c2n1`, the Activity is 6.8 IU/ml in series [1]; 1826 IU/ml in series [2]; <0.5 IU/ml in series [3]; 5.6 IU/ml in series [4]; 0 IU/ml in series [5]; 3602 IU/ml in series [6]. Further, the Activity entry in series [7] is “Not Active”; in series [8] it was 1.5 IU/ml; in [9], 19 IU/ml; in series [10], “Not Active”; in series [11], 811 IU/ml; in [12], 2.6 IU/ml. Besides, in series [15], the Activity result is “Not Active”. In addition, the Cmax in series [14] came out at 275 ng/mL; in series [13], 20.1 ng/mL.
As for `CCCCNc1nc(N)c2nc(O)n(Cc3ccc(OC)cc3)c2n1`, the Activity in series [1] is given as 6.5 IU/ml; in series [2], 933 IU/ml; in series [4] it was <0.5 IU/ml; in series [8] it was 2 IU/ml; in series [11] it was 73 IU/ml; in series [12] it was 4.7 IU/ml.
For `CCCCNc1nc(N)c2nc(O)n(Cc3ccc([N+](=O)[O-])cc3)c2n1`, the Activity in [1] was 11.6 IU/ml; in series [2], 444 IU/ml; in [4] it was <0.5 IU/ml; in series [8], 2 IU/ml; in series [11], 61 IU/ml; in series [12], 4.5 IU/ml.
Turning to `CCCCNc1nc(N)c2nc(O)n(Cc3cccc4ccccc34)c2n1`, the Activity is on record as 2.2 IU/ml in series [1]; 39 IU/ml in series [2]; <0.5 IU/ml in [4]; 15.4 IU/ml in series [8]; <5 IU/ml in series [11]; 34 IU/ml in [12].
In the case of `CCCCNc1nc(N)c2nc(O)n(Cc3ccc(F)c(F)c3)c2n1`, the Activity is 6.4 IU/ml in series [1]; 338 IU/ml in series [2]; <0.5 IU/ml in series [4]; 7.1 IU/ml in series [8]; 35 IU/ml in [11]; 14.7 IU/ml in series [12].
Regarding `CCCCNc1nc(N)c2nc(O)n(Cc3cccnc3Cl)c2n1`, the Activity in series [1] was 3.7 IU/ml; in series [2] it was 94 IU/ml; in series [4], <0.5 IU/ml; in series [8], 5 IU/ml; in series [11], <5 IU/ml; in series [12], 16.3 IU/ml.
Take `CCCCNc1nc(N)c2nc(O)n(Cc3cncc(C)c3)c2n1`: the Activity in [1] is reported as 2.4 IU/ml; in series [3], <0.5 IU/ml; in series [4] it was 1.9 IU/ml; in [8] it was 4.6 IU/ml; in [12], 2.1 IU/ml.
Regarding `CCCCNc1nc(N)c2nc(O)n(Cc3ccc(C(F)(F)F)cc3)c2n1`, the Activity is 2.9 IU/ml in series [1]; 276 IU/ml in [2]; <0.5 IU/ml in series [4]; 15.2 IU/ml in [8]; 8 IU/ml in series [11]; 10.7 IU/ml in series [12].
For the compound `CCCCNc1nc(N)c2nc(O)n(Cc3ccc(N(C)C)nc3)c2n1`, the Activity is reported as 9.4 IU/ml in series [1]; <0.5 IU/ml in series [3]; 4.9 IU/ml in [4]; 2.7 IU/ml in [8]; <5 IU/ml in series [11]; 5.1 IU/ml in series [12].
As for `CCCCNc1nc(N)c2nc(O)n(Cc3ccc(OC)nc3)c2n1`, the Activity in [1] is reported as 13.4 IU/ml; in series [2] it was 1920 IU/ml; in series [3] it was <0.5 IU/ml; in [4] it was 8.2 IU/ml; in series [5], 3 IU/ml; in series [6], 17422 IU/ml. For the same compound, the Activity entry is listed as “Not Active” in series [7]; 1 IU/ml in [8]; 244 IU/ml in series [9]; “Not Active” in series [10]; 375 IU/ml in [11]; 3 IU/ml in series [12]. In [15], the Activity result was “Not Active”. Further, the values for the peak concentration (Cmax) in [14] and in series [13] were 1200 ng/mL and 109 ng/mL, respectively.
As for `CCCCNc1nc(N)c2nc(O)n(Cc3ccc(Cl)cc3)c2n1`, the Activity in [1] is on record as 8.5 IU/ml; in [2], 219 IU/ml; in [4] it was <0.5 IU/ml; in [8], 7.4 IU/ml; in series [11], 7 IU/ml; in series [12] it was 8.2 IU/ml.
Consider `CCCCNc1nc(N)c2nc(O)n(Cc3ccc(Cl)s3)c2n1`, for which the Activity in series [1] is on record as 8.9 IU/ml; in [2], 484 IU/ml; in [4], <0.5 IU/ml; in [8], 7.2 IU/ml; in [11], 34 IU/ml; in series [12], 11.3 IU/ml.

The values are drawn from ChEMBL document CHEMBL1139013, “Synthesis and biological evaluation of novel 9-substituted-8-hydroxyadenine derivatives as potent interferon inducers” (J Med Chem, 2006).
